In ChEMBL document CHEMBL1255317, “Attenuated vancomycin bactericidal activity against Staphylococcus aureus hemB mutants expressing the small-colony-variant phenotype” (2008):

Key:
Staphylococcus aureus [1] = assay: Antimicrobial activity against methicillin resistant Staphylococcus aureus Ia48 containing hemB mutation (hemB::ermB) expressing small-colony-variant phenotype assessed as bacterial killing at 64 times MIC after 24 hrs by time kill study; type: functional
How it was run: (§1)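 Time-kill in Ca/Mg-supplemented BHI. A 0.5 McFarland saline suspension was diluted to about 10^7 CFU/ml with vancomycin in 10-ml cultures, shaken at 35°C. Counts at 0, 1, 2, 4, 6 and 24 h by spiral plating on BHI agar, incubated 24 h at 35°C (48 h for Ia48 and III33). Drug-free growth controls were run. Value is the 24-h log10 CFU/ml change from baseline; runs were duplicate to quadruplicate.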

Staphylococcus aureus [2] = assay: Antimicrobial activity against methicillin resistant Staphylococcus aureus isolate A20780 II with hemin auxotrophism and expressing small-colony-variant phenotype isolated from persistent bacterial infection patient assessed as bacterial killing at 64 times MIC after 24 hrs by time kill study; type: functional; how it was run: as §1
Staphylococcus aureus [3] = assay: Antimicrobial activity against methicillin resistant Staphylococcus aureus isolate A20780 I isolated from persistent bacterial infection patient assessed as bacterial killing by time kill study; type: functional, organism-based
Staphylococcus aureus [4] = assay: Antimicrobial activity against methicillin resistant Staphylococcus aureus Newman assessed as bacterial killing by time kill study; type: functional, organism-based
Staphylococcus aureus [5] = assay: Antimicrobial activity against methicillin resistant Staphylococcus aureus III33 containing hemB mutation (hemB::ermB) expressing small-colony-variant phenotype assessed as bacterial killing at 64 times MIC after 24 hrs by time kill study; type: functional; how it was run: as §1
Staphylococcus aureus [6] = assay: Antimicrobial activity against methicillin resistant Staphylococcus aureus Newman assessed as bacterial killing at 64 times MIC after 24 hrs by time kill study relative to baseline; type: functional; how it was run: as §1
Staphylococcus aureus [7] = assay: Antimicrobial activity against methicillin resistant Staphylococcus aureus COL assessed as bacterial killing by time kill study; type: functional, organism-based
Staphylococcus aureus [8] = assay: Antimicrobial activity against methicillin resistant Staphylococcus aureus isolate A20780 I isolated from persistent bacterial infection patient assessed as bacterial killing at 64 times MIC after 24 hrs by time kill study; type: functional; how it was run: as §1
Staphylococcus aureus [9] = assay: Antimicrobial activity against methicillin resistant Staphylococcus aureus COL assessed as bacterial killing at 64 times MIC after 24 hrs by time kill study relative to baseline; type: functional; how it was run: as §1

Q: Which log10CFU/ml (Staphylococcus aureus [1]) does the source give for `CN[C@H](CC(C)C)C(=O)N[C@H]1C(=O)N[C@@H](CC(N)=O)C(=O)N[C@H]2C(=O)N[C@H]3C(=O)N[C@H](C(=O)N[C@H](C(=O)O)c4cc(O)cc(O)c4-c4cc3ccc4O)[C@H](O)c3ccc(c(Cl)c3)Oc3cc2cc(c3O[C@@H]2O[C@H](CO)[C@@H](O)[C@H](O)[C@H]2O[C@H]2C[C@](C)(N)[C@H](O)[C@H](C)O2)Oc2ccc(cc2Cl)[C@H]1O` [VANCOMYCIN] here?
A: 1.4

Q: And the log10CFU/ml (Staphylococcus aureus [2])?
A: 1.78

Q: What about the Activity (Staphylococcus aureus [3]) of the same compound?
A: Dose-dependent effect

Q: What about the Activity (Staphylococcus aureus [4]) of the same compound?
A: Dose-dependent effect

Q: And the log10CFU/ml (Staphylococcus aureus [5])?
A: 1.88

Q: What about the log10CFU/ml (Staphylococcus aureus [6]) of the same compound?
A: 4.81

Q: What about the Activity (Staphylococcus aureus [7]) of the same compound?
A: Dose-dependent effect

Q: And the log10CFU/ml (Staphylococcus aureus [8])?
A: 2.39

Q: And the log10CFU/ml (Staphylococcus aureus [9])?
A: 3.99
